Blank lines part the entries; values can stand above or below the compound they belong to.
Columns and labels:
[1] = Protein binding in rat plasma assessed as unbound fraction measured after 5 hrs by equilibrium dialysis based HPLC/UPLC-MS/MS analysis; assay type: ADME, cell-free
Mus musculus [2] = experiment: Gastroprokinetic activity in CD-1 mouse assessed as stimulation of gastrointestinal motility by measuring total fecal weight at 10 mg/kg, po measured after 2 hrs (reference value: 0.13 +/-0.02 g); assay type: functional
[3] = Drug concentration in C57BL6 mouse colon at 100 mg/kg, po administered as single dose measured after 48 hrs by LC-MS/MS analysis; assay type: ADME, organism-based; details: read-out: Ct
Summary of the method: (§1)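 Single oral dose of 1, 3 or 100 mg/kg in mouse. Plasma (ng/mL) and colon and ileum (ng/g) exposure sampled at 6, 24 and 48 h, and at 72 h for the top dose; mean values reported.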

Mus musculus [4] = experiment: Gastroprokinetic activity in CD-1 mouse assessed as stimulation of gastrointestinal motility by measuring total fecal weight at 1 mg/kg, po measured after 1 hrs (reference value: 0.08 +/-0.02 g); assay type: functional
Mus musculus [5] = experiment: Gastroprokinetic activity in CD-1 mouse assessed as stimulation of gastrointestinal motility by measuring fecal number at 10 mg/kg, po measured after 1 hrs (reference value: 3 +/-0.8); assay type: functional
Mus musculus [6] = experiment: Gastroprokinetic activity in CD-1 mouse assessed as stimulation of gastrointestinal motility by measuring fecal number at 1 mg/kg, po measured after 1 hrs (reference value: 3 +/-0.8); assay type: functional
[7] = Drug concentration in C57BL6 mouse ileum at 100 mg/kg, po administered as single dose measured after 24 hrs by LC-MS/MS analysis; assay type: ADME, organism-based; details: read-out: Ct; summary of the method: as §1
Mus musculus [8] = experiment: Gastroprokinetic activity in CD-1 mouse assessed as stimulation of gastrointestinal motility by measuring total fecal weight at 10 mg/kg, po measured after 6 hrs (reference value: 0.43 +/-0.05 g)
[9] = Toxicity in CD-1 mouse assessed as effect on behavioral change at 1 to 100 mg/kg, po measured up to 6 hrs; assay type: organism-based; details: in vivo, dose 1-100 mg/kg
Summary of the method: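 CD-1 mice dosed orally at 1, 10 or 100 mg/kg or with formulation vehicle (N = 12/group). General health status, locomotion and general behaviour observed at 1, 2, 3 and 6 h after treatment, alongside fecal collection in single grid-floored cages.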

Mus musculus [10] = experiment: Gastroprokinetic activity in CD-1 mouse assessed as stimulation of gastrointestinal motility by measuring fecal number at 1 mg/kg, po measured after 3 hrs (reference value: 9.1 +/-1.1); assay type: functional
Mus musculus [11] = experiment: Gastroprokinetic activity in CD-1 mouse assessed as stimulation of gastrointestinal motility by measuring fecal number at 100 mg/kg, po measured after 6 hrs (reference value: 20.1 +/-1.4); assay type: functional
Mus musculus [12] = experiment: Gastroprokinetic activity in CD-1 mouse assessed as stimulation of gastrointestinal motility by measuring fecal number at 10 mg/kg, po measured after 3 hrs (reference value: 9.1 +/-1.1); assay type: functional
[13] = Drug concentration in C57BL6 mouse colon at 3 mg/kg, po administered as single dose measured after 6 hrs by LC-MS/MS analysis; assay type: ADME, organism-based; details: read-out: Ct; summary of the method: as §1
[14] = Drug concentration in C57BL6 mouse ileum at 100 mg/kg, po administered as single dose measured after 6 hrs by LC-MS/MS analysis; assay type: ADME, organism-based; details: read-out: Ct; summary of the method: as §1
[15] = Drug concentration in C57BL6 mouse plasma at 100 mg/kg, po administered as single dose measured after 24 to 72 hrs by LC-MS/MS analysis; assay type: ADME, organism-based; details: in vivo, time 24-72 hrs; summary of the method: as §1
[16] = Drug concentration in C57BL6 mouse colon at 3 mg/kg, po administered as single dose measured after 24 to 48 hrs by LC-MS/MS analysis; assay type: ADME, organism-based; details: in vivo, time 24-48 hrs; summary of the method: as §1
[17] = Drug concentration in C57BL6 mouse plasma at 1 mg/kg, po administered as single dose measured after 6 to 48 hrs by LC-MS/MS analysis; assay type: ADME, organism-based; details: in vivo, time 6-48 hrs; summary of the method: as §1
Mus musculus [18] = experiment: Gastroprokinetic activity in CD-1 mouse assessed as stimulation of gastrointestinal motility by measuring total fecal weight at 1 mg/kg, po measured after 6 hrs (reference value: 0.43 +/-0.05 g); assay type: functional
[19] = Effect on locomotor activity in CD-1 mouse at 1 to 100 mg/kg, po measured up to 6 hrs; assay type: organism-based; details: in vivo, dose 1-100 mg/kg
Mus musculus [20] = experiment: Gastroprokinetic activity in CD-1 mouse assessed as stimulation of gastrointestinal motility by measuring fecal number at 1 mg/kg, po measured after 2 hrs (reference value: 5.3 +/-0.7); assay type: functional
[21] = Drug concentration in C57BL6 mouse colon at 100 mg/kg, po administered as single dose measured after 72 hrs by LC-MS/MS analysis; assay type: ADME, organism-based; summary of the method: as §1
Mus musculus [22] = experiment: Gastroprokinetic activity in CD-1 mouse assessed as stimulation of gastrointestinal motility by measuring total fecal weight at 100 mg/kg, po measured after 1 hrs (reference value: 0.08 +/-0.02 g); assay type: functional
[23] = Drug concentration in C57BL6 mouse plasma at 3 mg/kg, po administered as single dose measured after 6 to 48 hrs by LC-MS/MS analysis; assay type: ADME, organism-based; details: in vivo, time 6-48 hrs; summary of the method: as §1
Mus musculus [24] = experiment: Gastroprokinetic activity in CD-1 mouse assessed as stimulation of gastrointestinal motility by measuring fecal number at 10 mg/kg, po measured after 6 hrs (reference value: 20.1 +/-1.4); assay type: functional
Mus musculus [25] = experiment: Gastroprokinetic activity in CD-1 mouse assessed as stimulation of gastrointestinal motility by measuring total fecal weight at 1 mg/kg, po measured after 3 hrs (reference value: 0.21 +/-0.03 g); assay type: functional
Mus musculus [26] = experiment: Gastroprokinetic activity in CD-1 mouse assessed as stimulation of gastrointestinal motility by measuring total fecal weight at 100 mg/kg, po measured after 3 hrs (reference value: 0.21 +/-0.03 g); assay type: functional
[27] = Drug concentration in C57BL6 mouse ileum at 100 mg/kg, po administered as single dose measured after 48 to 72 hrs by LC-MS/MS analysis; assay type: ADME, organism-based; details: in vivo, time 48-72 hrs; summary of the method: as §1
[28] = Oral bioavailability in CD-1 mouse at 10 mg/kg measured up to 24 hrs; assay type: ADME, organism-based; details: in vivo
[29] = AUClast in CD-1 mouse at 1 mg/kg, iv measured up to 24 hrs; assay type: ADME, organism-based; parameters: route intravenous, dose 1 mg/kg, time <=24; details: in vivo
[30] = Clast in CD-1 mouse at 10 mg/kg, po measured up to 24 hrs; assay type: ADME, organism-based; details: in vivo, read-out: Clast
[31] = Clast in CD-1 mouse at 1 mg/kg, iv measured up to 24 hrs; assay type: ADME, organism-based; details: in vivo, read-out: Clast
[32] = Volume of distribution at steady state in CD-1 mouse at 1 mg/kg, iv measured up to 24 hrs; assay type: ADME, organism-based; details: in vivo, read-out: Vdss
[33] = AUClast in CD-1 mouse at 10 mg/kg, po measured up to 24 hrs; assay type: ADME, organism-based; parameters: route oral, dose 10 mg/kg, time <=24; details: in vivo
[34] = Half life in CD-1 mouse at 1 mg/kg, iv measured up to 24 hrs; assay type: ADME, organism-based; details: in vivo

- fraction unbound at 5 h [1]: < 0.01
SMILES: Clc1cnc(CNc2ccc3sncc3c2)s1

- concentration at 48 h [3]: 58 ng/g
- concentration at 24 h [7]: 202 ng/g
- concentration at 6 h [13]: 143 ng/g
- concentration at 6 h [14]: 7380 ng/g
- Cp [15]: < 20 ng/mL
- Ct [16]: < 20 ng/mL
- Cp [17]: < 20 ng/mL
- concentration at 72 h [21]: < 20 ng/mL
- Cp [23]: < 20 ng/mL
- Ct [27]: < 20 ng/mL
SMILES: Clc1cnc(CNc2cc3sncc3cc2Cl)s1
- Activity (Mus musculus [2]): 0.18 g
- Activity (Mus musculus [4]): 0.09 g
- Activity (Mus musculus [5]): 3.4
- Activity (Mus musculus [6]): 4.3
- Activity (Mus musculus [8]): 0.39 g
- Activity [9]: Non-Toxic
- Activity (Mus musculus [10]): 11.8
- Activity (Mus musculus [11]): 16.3
- Activity (Mus musculus [12]): 10.3
- Activity (Mus musculus [18]): 0.45 g
- Activity [19]: Non-Toxic
- Activity (Mus musculus [20]): 7.5
- Activity (Mus musculus [22]): 0.12 g
- Activity (Mus musculus [24]): 18.5
- Activity (Mus musculus [25]): 0.23 g
- Activity (Mus musculus [26]): 0.41 g

- bioavailability [28]: 1.54%
- AUClast [29]: 541 ng·h/mL
- concentration at 24 h [30]: 2.76 ng/mL
- concentration at 24 h [31]: 2.99 ng/mL
- Vd [32]: 1.12 L/kg
- AUC(0-t) at 24 h [33]: 94.3 ng·h/mL
- half-life [34]: 48.6 min
SMILES: Clc1cnc(CNc2ccc3cnsc3c2)s1

From ChEMBL document CHEMBL4823260, “From High-Throughput Screening to Target Validation: Benzo[d]isothiazoles as Potent and Selective Agonists of Human Transient Receptor Potential Cation Channel Subfamily M Member 5 Possessing In Vivo Gastrointestinal Prokinetic Activity in Rodents” (J Med Chem, 2021)
